Measurements taken from ChEMBL document CHEMBL3046326, “Screening of dialkoxybenzenes and disubstituted cyclopentene derivatives against the cabbage looper, Trichoplusia ni, for the discovery of new feeding and oviposition deterrents” (J Agric Food Chem, 2007).

Legend:
[1] = tested on: Trichoplusia ni; assay: Feeding deterrent activity against freshly molted third-instar larval stage of Trichoplusia ni (cabbage looper), Trichoplusia ni at 50 ug/cm'2 after 3 to 5 hr by leaf disk choice bioassay; assay type: functional
Outline: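 Leaf disk choice with freshly molted third instar larvae starved 4–5 h. One disk was painted on each side with 10 µL solution giving 50 µg/cm², the other with carrier solvent. Twenty-five larvae per treatment, stopped at ~50% control disk consumption (3–5 h). Deterrence = [(C − T)/(C + T)] × 100 from consumed areas; mean ± SE, Tukey's test p < 0.05.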

[2] = tested on: Trichoplusia ni; assay: Toxicity against third-instar larval stage of Trichoplusia ni (cabbage looper) assessed as mortality at 0.25% measured after 24 hr by contact toxicity bioassay; assay type: functional
Outline: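 Third-instar larvae were sprayed directly with test solution at 0.25% in filter-paper-lined Petri dishes. They were then moved to dishes holding a small piece of artificial diet. Mortality was scored 24 h after spraying. The test applied only to compounds giving >50% feeding deterrence at 50 µg/cm².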

[3] = tested on: Trichoplusia ni; assay: Oviposition deterrent activity against adult female Trichoplusia ni (cabbage looper) moths introduced along with male moths into oviposition cage containing compound pretreated cabbage leaves assessed as eggs laying on the leaf disks at 0.25% after 48 hr by oviposition choice bioassay; assay type: functional
Outline: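 Choice test with moths from larvae reared on normal diet from neonate to pupation. Pupae were sexed and held separately until emergence. Cabbage leaves were treated with test substance at 0.25% or left as control, and eggs per leaf were counted after 48 h. ODI = [(C − T)/(C + T)] × 100 from egg numbers on control and treated leaves.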

[4] = tested on: Trichoplusia ni; assay: Feeding deterrent activity against freshly molted third-instar larval stage of Trichoplusia ni (cabbage looper) after 3 to 5 hr by leaf disk choice bioassay; assay type: functional, organism-based
Outline: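 Choice test: freshly molted third instar larvae, starved 4–5 h, offered two leaf disks, one painted on each side with 10 µL test solution and one with carrier solvent only. Twenty-five larvae per treatment. Ended when ~50% of the control disk was eaten (normally 3–5 h). Consumed areas measured. DC50 derived by linear regression of at least four concentrations (3.12–25 µg/cm²).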

SMILES | Activity [1] | mortality [2] | Activity [3] | DC50 [4]
CCCOc1ccccc1OCCC(C)C | 66.9% | 10% | 29.4% | 32.5 microg/cm2
CCCCCCCCCO[C@H]1C=CC[C@H]1CCOCCC(C)C (racemic) | 22% |  |  | 
CCCCCCCCCO[C@H]1C=CC[C@H]1CCO (racemic) | 45.2% |  |  | 
CCCCO[C@H]1C=CC[C@H]1CCO (racemic) | 41.6% |  |  | 
OCC[C@@H]1CC=C[C@@H]1O (racemic) | 36.6% |  |  | 
CCCOCC[C@@H]1CC=C[C@@H]1OCCC (racemic) | 66.7% | 37.5% | 41.8% | 32.6 microg/cm2
CCCCOCC[C@@H]1CC=C[C@@H]1OCCCC (racemic) | 76% | 30% | 29.5% | 29.2 microg/cm2
CC(C)CCOCC[C@@H]1CC=C[C@@H]1OCCC(C)C (racemic) | 58.6% | 44.8% | 47% | 34.4 microg/cm2
COCC[C@@H]1CC=C[C@@H]1OC (racemic) | -17.6% |  |  | 
CCOCC[C@@H]1CC=C[C@@H]1OCC (racemic) | -17.8% |  |  | 
C=CCOc1ccccc1OCC=C [1,2-DIALLYLOXYBENZENE] | 70.4% | 20% | 15% | 22.4 microg/cm2
CCCCOc1ccccc1OCCCC [1,2-DIBUTOXYBENZENE] | 56.4% | 10% | 19.6% | 43.8 microg/cm2
CCOc1ccccc1OCC [1,2-DIETHOXYBENZENE] | -2.1% |  |  | 
CC(C)CCOc1ccccc1OCCC(C)C [1,2-DIISOPENTOXYBENZENE] | 69.9% | 40% | 11.5% | 19.6 microg/cm2
COc1ccccc1OC [1,2-DIMETHOXYBENZENE] | 26% |  |  | 
CCCOc1ccccc1OCCC [1,2-DIPROPOXYBENZENE] | 26.2% |  |  | 
CCOc1cccc(OCC)c1 [1,3-DIETHOXYBENZENE] | 89.4% | 36.7% | 3.4% | 28.7 microg/cm2
CC(C)CCOc1cccc(OCCC(C)C)c1 [1,3-DIISOPENTOXYBENZENE] | -12.2% |  |  | 
COc1cccc(OC)c1 [1,3-DIMETHOXYBENZENE] | 20.4% |  |  | 
CCCOc1cccc(OCCC)c1 [1,3-DIPROPOXYBENZENE] | 96.9% | 76.7% | 33% | 26.8 microg/cm2
C=CCOc1ccc(OCC=C)cc1 [1,4-DIALLYLOXYBENZENE] | 96.9% | 16% | 14.1% | 23.9 microg/cm2

SMILES | Activity [1] | mortality [2] | Activity [3] | DC50 [4]
CC(C)CCOc1ccc(OCCC(C)C)cc1 [1,4-DIISOPENTOXYBENZENE] | 44% |  |  | 
COc1ccc(OC)cc1 [1,4-DIMETHOXYBENZENE] | 9.9% |  |  | 
CCCOc1ccc(OCCC)cc1 [1,4-DIPROPOXYBENZENE] | 96% | 22.6% | 11.8% | 20.3 microg/cm2
C=CCOc1ccccc1OCCCC [1-allyloxy-2-butoxybenzene] | 67.8% | 23.3% | 66.7% | 30 microg/cm2
C=CCOc1ccccc1OCC [1-allyloxy-2-ethoxybenzene] | 67.8% | 23.3% | 66.7% | 30 microg/cm2
C=CCOc1ccccc1OC [1-allyloxy-2-methoxybenzene] | 67.8% | 23.3% | 66.7% | 30 microg/cm2
C=CCOc1ccccc1OCCCCC [1-allyloxy-2-pentoxybenzene] | 67.8% | 23.3% | 66.7% | 30 microg/cm2
C=CCOc1ccccc1OCCC [1-allyloxy-2-propoxybenzene] | 67.8% | 23.3% | 66.7% | 30 microg/cm2
C=CCOc1ccc(OCCCC)cc1 [1-allyloxy-4-butoxybenzene] | 84% | 10% | 16.8% | 22.6 microg/cm2
C=CCOc1ccc(OCC)cc1 [1-allyloxy-4-ethoxybenzene] | 82.4% | 10% | 5.4% | 27.9 microg/cm2
C=CCOc1ccc(OCCC(C)C)cc1 [1-allyloxy-4-isopentoxybenzene] | 75.1% | 7% | 18.8% | 15.7 microg/cm2
C=CCOc1ccc(OC)cc1 [1-allyloxy-4-methoxybenzene] | 82.4% | 10% | 5.4% | 27.9 microg/cm2
C=CCOc1ccc(OCCC)cc1 [1-allyloxy-4-propoxybenzene] | 82.4% | 10% | 5.4% | 27.9 microg/cm2
CCCCCOc1ccccc1OCCCC [1-butoxy-2-pentoxybenzene] | 98% | 6.7% | 28.7% | 16.8 microg/cm2
CCCCOc1cccc(OCC)c1 [1-butyloxy-3-ethoxybenzene] | 84.1% | 30% | 25.9% | 14.4 microg/cm2
CCCCOc1cccc(OC)c1 [1-butyloxy-3-methoxybenzene] | 84.1% | 30% | 25.9% | 14.4 microg/cm2
CCCCCOc1cccc(OCCCC)c1 [1-butyloxy-3-pentoxybenzene] | 84.1% | 30% | 25.9% | 14.4 microg/cm2
CCCCOc1cccc(OCCC)c1 [1-butyloxy-3-propoxybenzene] | 84.1% | 30% | 25.9% | 14.4 microg/cm2
CCCCOc1ccc(OCC)cc1 [1-butyloxy-4-ethoxybenzene] | 83.4% | 58.1% | 50.1% | 14.5 microg/cm2
CCCCOc1ccc(OC)cc1 [1-butyloxy-4-methoxybenzene] | 83.4% | 58.1% | 50.1% | 14.5 microg/cm2
CCCCCOc1ccc(OCCCC)cc1 [1-butyloxy-4-pentoxybenzene] | 83.4% | 58.1% | 50.1% | 14.5 microg/cm2

SMILES | Activity [1] | mortality [2] | Activity [3] | DC50 [4]
CCCCOc1ccc(OCCC)cc1 [1-butyloxy-4-propoxybenzene] | 83.4% | 58.1% | 50.1% | 14.5 microg/cm2
CCCCOc1ccccc1OCC [1-ethoxy-2-butoxybenzene] | 71% | 6.7% | 28.7% | 24.1 microg/cm2
CCCCCOc1ccccc1OCC [1-ethoxy-2-pentoxybenzene] | 71% | 6.7% | 28.7% | 24.1 microg/cm2
C=CCOc1ccccc1O [1-hydroxy-2-allyloxybenzene] | 31.1% |  |  | 
CCCCOc1ccccc1O [1-hydroxy-2-butoxybenzene] | 12% |  |  | 
CCOc1ccccc1O [1-hydroxy-2-ethoxybenzene] | -5.3% |  |  | 
CCCOc1ccccc1O [1-hydroxy-2-propoxybenzene] | -12% |  |  | 
CCOc1cccc(O)c1 [1-hydroxy-3-ethoxybenzene] | -18.7% |  |  | 
CC(C)CCOc1cccc(O)c1 [1-hydroxy-3-isopentoxybenzene] | -5.8% |  |  | 
COc1cccc(O)c1 [1-hydroxy-3-methoxybenzene] | 44.7% |  |  | 
CCCOc1cccc(O)c1 [1-hydroxy-3-propoxybenzene] | 4% |  |  | 
CCOc1ccc(O)cc1 [1-hydroxy-4-ethoxybenzene] | 29.8% |  |  | 
CC(C)CCOc1ccc(O)cc1 [1-hydroxy-4-isopentoxybenzene] | 29.5% |  |  | 
CCCOc1ccc(O)cc1 [1-hydroxy-4-propoxybenzene] | -28% |  |  | 
CCCCOc1ccccc1OC [1-methoxy-2-butoxybenzene] | 23.5% |  |  | 
CCOc1ccccc1OC [1-methoxy-2-ethoxybenzene] | 23.5% |  |  | 
CCCCCOc1ccccc1OC [1-methoxy-2-pentoxybenzene] | 23.5% |  |  | 
CCCOc1ccccc1OC [1-methoxy-2-propoxybenzene] | 23.5% |  |  | 
COc1ccccc1O [GUAIACOL] | -7.5% |  |  | 
COc1ccc(O)cc1 [MEQUINOL] | -26.5% |  |  | 
